Measured values gathered from unrelated publications.
Target: Serine/threonine-protein kinase MARK2 (MARK2, Homo sapiens, UniProt Q7KZI7)

SMILES | test | setting | endpoint | result
C=CC(=O)N1CCC([C@@H]2CCNc3c(C(N)=O)c(-c4ccc(Oc5ccccc5)cc4)nn32)CC1 | enzyme activity, inhibitor | 1 µM | inhibition | 0%
COc1ccc2oc(-c3ccc4nc(N)oc4c3)c/c(=N\c3ccccc3NC(=O)CCN)c2c1 | binding | 1 µM | remaining binding | 97%
COc1ccc2[nH]c3c4[nH]c5ccc(OC)cc5c4c4c(c3c2c1)C(=O)NC4=O | binding | 1 µM | remaining binding | 71%
C1=C/COCc2cc(ccc2OCCN2CCCC2)Nc2nccc(n2)-c2cccc(c2)COC/1 | binding | 0.1 µM | remaining binding | 66%
Cc1ccc(NC(=O)c2ccnc(C(F)(F)F)c2)cc1-c1cc(OCCO)nc(N2CCOCC2)c1 | binding | 1 µM | remaining binding | 99%
CCCCC(=O)Nc1ccc(-c2ccc3ncn(CCC)c(=O)c3c2)cn1 | binding, competition with immobilised ligand | 0.5 µM | remaining binding | 92%
Cc1cc(O)c(-c2ccc([C@@H](C)CN(C)C)cc2)c2c1[nH]c(=O)c1sccc12 | enzyme activity, inhibitor | 0.1 µM | inhibition | 4.31%
C=CC(=O)N1CCC[C@@H](n2nc(-c3ccc(Oc4ccccc4)cc3)c3c(N)ncnc32)C1 | enzyme activity, inhibitor | 1 µM | inhibition | 10%
